Test results as given in ChEMBL document CHEMBL1146871, “Hydrazides of clozapine: a new class of D1 dopamine receptor subtype selective antagonists” (Bioorg Med Chem Lett, 2006).
pKi: −log10 of the molar value.

What was measured:
[1] = target: T1, D(1A) dopamine receptor (Homo sapiens, UniProt P21728); assay: Displacement of [3H]SCH 23390 from human dopamine D1 receptor expressed in CHO cells; type: cell-based
[2] = target: T2, D(2) dopamine receptor (Homo sapiens, UniProt P14416); assay: Displacement of [3H]methylspiperone from human dopamine D2 receptor expressed in CHO cells; type: cell-based
T2 sequence (P14416 whole entry): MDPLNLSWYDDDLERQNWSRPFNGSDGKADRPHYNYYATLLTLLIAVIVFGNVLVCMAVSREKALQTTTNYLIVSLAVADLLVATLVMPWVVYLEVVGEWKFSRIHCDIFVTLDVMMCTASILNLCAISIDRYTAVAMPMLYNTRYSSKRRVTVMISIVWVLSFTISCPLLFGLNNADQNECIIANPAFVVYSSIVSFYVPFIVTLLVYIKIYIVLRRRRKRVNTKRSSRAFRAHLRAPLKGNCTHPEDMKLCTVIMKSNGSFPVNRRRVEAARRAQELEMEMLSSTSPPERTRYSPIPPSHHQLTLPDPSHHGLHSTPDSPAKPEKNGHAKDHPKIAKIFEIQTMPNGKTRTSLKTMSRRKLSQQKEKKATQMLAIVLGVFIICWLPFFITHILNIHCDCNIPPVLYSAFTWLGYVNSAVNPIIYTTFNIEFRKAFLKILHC

[3] = target: T3, D(4) dopamine receptor (Homo sapiens, UniProt P21917); assay: Binding affinity at dopamine D4 receptor
T3 sequence (P21917 whole entry): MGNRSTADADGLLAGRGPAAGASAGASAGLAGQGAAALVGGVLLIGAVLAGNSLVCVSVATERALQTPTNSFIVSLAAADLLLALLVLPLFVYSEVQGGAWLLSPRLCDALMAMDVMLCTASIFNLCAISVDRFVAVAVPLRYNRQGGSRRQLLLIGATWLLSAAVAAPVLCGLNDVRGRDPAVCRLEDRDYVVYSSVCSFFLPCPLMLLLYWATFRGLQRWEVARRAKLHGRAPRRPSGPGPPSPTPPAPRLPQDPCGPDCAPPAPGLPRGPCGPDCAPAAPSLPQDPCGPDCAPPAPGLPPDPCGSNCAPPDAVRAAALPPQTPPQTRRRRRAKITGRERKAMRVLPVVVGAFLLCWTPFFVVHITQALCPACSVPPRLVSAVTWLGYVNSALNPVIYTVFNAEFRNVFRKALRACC

[4] = target: T2, D(2) dopamine receptor; assay: Binding affinity at dopamine D2 receptor
Procedure, shortened: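 Membranes from cells stably expressing D2 receptor (4-7 pmol/mg protein; Ltk- cells in one passage, CHO in another), made by hypotonic lysis and 48,000g spin and stored at -80 °C. Incubated with 0.5 nM [3H]methylspiperone for 1 h at room temperature. Nonspecific binding set by 10 µM (-)-sulpiride. Rapid filtration, then scintillation counting. One-site competition fit; Ki is the mean of separate determinations.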

[5] = target: 5-hydroxytryptamine receptor 2A (Homo sapiens, UniProt P28223); assay: Binding affinity at 5HT2A receptor
Chain of 5-hydroxytryptamine receptor 2A (P28223 whole entry): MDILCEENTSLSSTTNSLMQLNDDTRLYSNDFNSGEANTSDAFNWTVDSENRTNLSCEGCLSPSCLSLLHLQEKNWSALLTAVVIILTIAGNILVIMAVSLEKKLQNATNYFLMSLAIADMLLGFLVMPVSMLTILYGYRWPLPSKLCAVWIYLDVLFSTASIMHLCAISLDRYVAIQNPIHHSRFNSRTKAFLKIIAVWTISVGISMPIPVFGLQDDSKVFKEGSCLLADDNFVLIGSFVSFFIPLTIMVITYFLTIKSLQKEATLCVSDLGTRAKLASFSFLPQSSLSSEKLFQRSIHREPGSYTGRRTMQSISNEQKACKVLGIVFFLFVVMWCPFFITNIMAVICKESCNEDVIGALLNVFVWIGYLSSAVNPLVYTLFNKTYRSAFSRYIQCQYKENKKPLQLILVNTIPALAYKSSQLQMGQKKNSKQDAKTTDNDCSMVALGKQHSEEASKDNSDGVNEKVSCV

[6] = target: T4, Alpha-2A adrenergic receptor (Homo sapiens, UniProt P08913); assay: Binding affinity at adrenergic alpha2A receptor
T4 sequence (P08913 whole entry): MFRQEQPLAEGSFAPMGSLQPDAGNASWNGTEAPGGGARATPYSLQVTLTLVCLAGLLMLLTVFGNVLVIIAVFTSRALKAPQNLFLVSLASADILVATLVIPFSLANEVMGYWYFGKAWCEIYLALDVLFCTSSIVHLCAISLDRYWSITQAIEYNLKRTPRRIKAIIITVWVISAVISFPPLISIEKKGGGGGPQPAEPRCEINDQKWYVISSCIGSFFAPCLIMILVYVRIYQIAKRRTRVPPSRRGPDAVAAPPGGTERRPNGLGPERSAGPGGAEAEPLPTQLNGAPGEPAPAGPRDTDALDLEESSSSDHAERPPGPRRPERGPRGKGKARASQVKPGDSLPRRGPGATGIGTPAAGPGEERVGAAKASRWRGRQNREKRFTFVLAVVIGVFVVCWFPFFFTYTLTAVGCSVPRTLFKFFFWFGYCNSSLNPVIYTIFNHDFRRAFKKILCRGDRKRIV

[7] = target: T1, D(1A) dopamine receptor; assay: Activity at dopamine D1 receptor by cAMP assay; type: functional
[8] = target: D(1B) dopamine receptor (Homo sapiens, UniProt P21918); assay: Binding affinity at dopamine D5 receptor
Chain of D(1B) dopamine receptor (P21918 whole entry): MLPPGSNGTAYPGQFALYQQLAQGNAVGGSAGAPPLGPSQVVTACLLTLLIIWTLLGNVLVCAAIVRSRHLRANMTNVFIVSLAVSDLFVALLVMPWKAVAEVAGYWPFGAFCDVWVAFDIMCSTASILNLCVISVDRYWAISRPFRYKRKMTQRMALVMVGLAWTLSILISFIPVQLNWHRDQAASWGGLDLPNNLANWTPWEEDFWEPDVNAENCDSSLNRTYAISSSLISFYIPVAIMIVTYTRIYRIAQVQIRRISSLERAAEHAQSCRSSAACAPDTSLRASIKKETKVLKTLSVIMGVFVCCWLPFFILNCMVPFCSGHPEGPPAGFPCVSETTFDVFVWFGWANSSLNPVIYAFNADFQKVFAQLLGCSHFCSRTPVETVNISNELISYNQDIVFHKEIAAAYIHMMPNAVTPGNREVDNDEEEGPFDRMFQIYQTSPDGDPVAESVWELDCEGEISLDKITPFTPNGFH

T1 sequence (P21728 whole entry): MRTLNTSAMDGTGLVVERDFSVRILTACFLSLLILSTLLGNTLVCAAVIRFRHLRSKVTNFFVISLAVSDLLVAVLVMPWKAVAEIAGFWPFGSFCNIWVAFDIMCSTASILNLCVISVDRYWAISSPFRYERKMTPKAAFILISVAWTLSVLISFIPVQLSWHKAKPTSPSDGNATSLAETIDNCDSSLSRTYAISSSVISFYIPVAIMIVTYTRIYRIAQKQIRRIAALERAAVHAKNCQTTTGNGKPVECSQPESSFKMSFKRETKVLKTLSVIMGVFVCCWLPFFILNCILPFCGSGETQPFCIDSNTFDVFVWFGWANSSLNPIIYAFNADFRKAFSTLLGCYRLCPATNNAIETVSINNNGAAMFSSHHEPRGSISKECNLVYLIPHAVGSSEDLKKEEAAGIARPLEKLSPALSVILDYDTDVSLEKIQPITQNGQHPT

Compound	pKi [1]	pKi [2]	other results
CN1CCN(C2=Nc3cc(Cl)ccc3N(NC(=O)c3ccccc3NC3CCCCC3)c3ccccc32)CC1	7.21	5.42	–
CN1CCN(C2=Nc3cc(Cl)ccc3N(NC(=O)c3cnn(-c4ccccc4)c3C(F)(F)F)c3ccccc32)CC1	7.52	5.68	–
CC(=O)NN1c2ccc(Cl)cc2N=C(N2CCN(C)CC2)c2ccccc21	6.31	–	–
COc1ccc(CCC(=O)NN2c3ccc(Cl)cc3N=C(N3CCN(C)CC3)c3ccccc32)cc1Cl	7.25	6.24	–
CN1CCN(C2=Nc3cc(Cl)ccc3N(NC(=O)C3CCC3)c3ccccc32)CC1	6.82	–	–
Cc1cccc(C(=O)NN2c3ccc(Cl)cc3N=C(N3CCN(C)CC3)c3ccccc32)c1	8.52	6.29	–
COc1cccc(C(=O)NN2c3ccc(Cl)cc3N=C(N3CCN(C)CC3)c3ccccc32)c1	7.89	5.95	–
CCCC(CCC)C(=O)NN1c2ccc(Cl)cc2N=C(N2CCN(C)CC2)c2ccccc21	7.59	5.73	–
COc1ccc(C(=O)NN2c3ccc(Cl)cc3N=C(N3CCN(C)CC3)c3ccccc32)cc1	7.33	5.52	–
CN1CCN(C2=Nc3cc(Cl)ccc3N(NC(=O)c3cccc(F)c3)c3ccccc32)CC1	7.33	6.04	–
CN1CCN(C2=Nc3cc(Cl)ccc3N(NC(=O)c3ccccc3)c3ccccc32)CC1	6.80	5.94	–
CN1CCN(C2=Nc3cc(Cl)ccc3N(NC(=O)CCc3ccccc3)c3ccccc32)CC1	7.10	6.21	–
CN1CCN(C2=Nc3cc(Cl)ccc3N(NC(=O)c3nccc4ccccc34)c3ccccc32)CC1	7.64	6.32	–
CN1CCN(C2=Nc3cc(Cl)ccc3N(N)c3ccccc32)CC1	6.55	6.19	–
CN1CCN(C2=Nc3cc(Cl)ccc3N(NC(=O)c3ccc(C(F)(F)F)cc3)c3ccccc32)CC1	7.17	–	–
CN1CCN(C2=Nc3cc(Cl)ccc3N(NC(=O)c3ccccc3F)c3ccccc32)CC1	7.92	6.43	–
CN1CCN(C2=Nc3cc(Cl)ccc3N(NC(=O)c3ccccc3N3CCCCC3)c3ccccc32)CC1	8.11	6.67	–
CN1CCN(C2=Nc3cc(Cl)ccc3N(NC(=O)/C=C/c3ccccc3)c3ccccc32)CC1	6.99	5.80	–
CN1CCN(C2=Nc3cc(Cl)ccc3N(NC(=O)c3ccc4ccccc4n3)c3ccccc32)CC1	8.00	6.03	–
CCCC(=O)NN1c2ccc(Cl)cc2N=C(N2CCN(C)CC2)c2ccccc21	6.81	6.40	–
CN1CCN(C2=Nc3cc(Cl)ccc3N(NC(=O)c3ccc4ccccc4c3)c3ccccc32)CC1	8.13	5.88	–
CN1CCN(C2=Nc3cc(Cl)ccc3N(NC(=O)c3ccc(Cl)cc3)c3ccccc32)CC1	7.46	5.03	–
CN1CCN(C2=Nc3cc(Cl)ccc3N(NC(=O)C(F)(F)F)c3ccccc32)CC1	7.07	5.72	–
CN1CCN(C2=Nc3cc(Cl)ccc3N(NC(=O)c3ccc(Br)cc3)c3ccccc32)CC1	7.85	5.62	–
CCOc1c(C(=O)NN2c3ccc(Cl)cc3N=C(N3CCN(C)CC3)c3ccccc32)sc2ccccc12	7.55	6.71	–

Compound	pKi [1]	pKi [2]	other results
CN1CCN(C2=Nc3cc(Cl)ccc3N(NC(=O)C3CCCCC3)c3ccccc32)CC1	7.38	5.75	–
CN1CCN(C2=Nc3cc(Cl)ccc3N(NC(=O)c3ccsc3)c3ccccc32)CC1	8.05	5.52	–
CN1CCN(C2=Nc3cc(Cl)ccc3N(NC(=O)c3cccs3)c3ccccc32)CC1	7.85	5.83	–
CN1CCN(C2=Nc3cc(Cl)ccc3N(NC(=O)c3c(N)cccc3Cl)c3ccccc32)CC1	8.59	6.30	pKi [3]: 6.09; pKi [4]: 6.30; pKi [5]: 9.05; pKi [6]: 6.49; Kb [7]: 1.7 nM; Activity ([7]; filed as antagonist): Antagonist; pKi [8]: 7.28
CN1CCN(C2=Nc3cc(Cl)ccc3N(NC(=O)c3cccc(I)c3)c3ccccc32)CC1	8.44	6.46	–
CN1CCN(C2=Nc3cc(Cl)ccc3N(NC(=O)c3ccccc3Oc3ccccc3)c3ccccc32)CC1	7.29	6.37	–
CN1CCN(C2=Nc3cc(Cl)ccc3N(NC(=O)c3cnc4ccccc4c3)c3ccccc32)CC1	7.55	–	–
CCOc1ccc2ccccc2c1C(=O)NN1c2ccc(Cl)cc2N=C(N2CCN(C)CC2)c2ccccc21	7.19	6.56	–
CN1CCN(C2=Nc3cc(Cl)ccc3N(NC(=O)c3ccco3)c3ccccc32)CC1	7.82	6.08	–
CN1CCN(C2=Nc3cc(Cl)ccc3N(NC(=O)c3cccnc3Cl)c3ccccc32)CC1	7.96	6.20	–
CCOc1csc(C(=O)NN2c3ccc(Cl)cc3N=C(N3CCN(C)CC3)c3ccccc32)c1	8.00	6.74	–
CN1CCN(C2=Nc3cc(Cl)ccc3N(NC(=O)c3ccccc3N3CCN(C)CC3)c3ccccc32)CC1	6.63	5.42	–
CN1CCN(C2=Nc3cc(Cl)ccc3N(NC(=O)CCC3CCCC3)c3ccccc32)CC1	6.95	5.71	–
Cc1ccc(C(=O)NN2c3ccc(Cl)cc3N=C(N3CCN(C)CC3)c3ccccc32)cc1	8.11	5.82	–
CN1CCN(C2=Nc3cc(Cl)ccc3N(NC(=O)c3c(N)cccc3C(F)(F)F)c3ccccc32)CC1	8.15	7.04	–
CN1CCN(C2=Nc3cc(Cl)ccc3N(NC(=O)c3ccc(Cl)c(Cl)c3)c3ccccc32)CC1	7.92	5.19	–
CN1CCN(C2=Nc3cc(Cl)ccc3N(NC(=O)c3c(Cl)cccc3Cl)c3ccccc32)CC1	8.47	6.62	–
CN1CCN(C2=Nc3cc(Cl)ccc3N(NC(=O)c3cc(Cl)cc(Cl)c3)c3ccccc32)CC1	7.62	6.22	–
CN1CCN(C2=Nc3cc(Cl)ccc3N(NC(=O)c3c(Cl)cc(Cl)cc3Cl)c3ccccc32)CC1	8.40	6.41	–
CN1CCN(C2=Nc3cc(Cl)ccc3N(NC(=O)c3ccccc3-n3ccnc3)c3ccccc32)CC1	7.06	5.52	–
CN1CCN(C2=Nc3cc(Cl)ccc3N(NC(=O)C(C)(C)C)c3ccccc32)CC1	7.01	–	–
CN1CCN(C2=Nc3cc(Cl)ccc3N(NC(=O)c3cccc(Cl)c3)c3ccccc32)CC1	8.40	6.74	–
CN1CCN(C2=Nc3cc(Cl)ccc3N(NC(=O)c3sccc3-c3ccccc3)c3ccccc32)CC1	7.41	7.11	–
CN1CCN(C2=Nc3cc(Cl)ccc3N(NC(=O)c3ccon3)c3ccccc32)CC1	7.66	6.34	–
